High-throughput results deposited in PubChem by several laboratories.
Rows were chosen to be rich in hits. Some 1.6% of all compounds tested hit in one or more screens of this group.
Beta2AR agonist: human beta-2 adrenergic receptor agonism by FAP; 340,000 compounds, 0.43% hits; response, % (concentration not given with the values); P07550; AID 504454; Am2.2-beta2AR cells, FAP receptor internalization, flow cytometry;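 active means response above a set limit, near 3 SD of response in nonfluorescent compounds, cut at about 42% in these data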
Dynein cargo inh: blocks dynein driven cargo transport along microtubules. 3617.4 mouse cells, GR-EGFP nuclear translocation imaging; test concentration mostly 20 µM; stimulated with dexamethasone, 1 µM; hits give low values. z-score, hits read low. 220,000 compounds, 0.47% hits. AID 1381;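 active means plate z-score of nuclear minus cytoplasmic receptor signal below a set negative limit, without overly bright fluorescence or cell loss, cut at about -3.5 in these data, passing the limit was not always enough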;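 further: z-score of nuclear minus cytoplasmic ring GR-EGFP intensity difference per well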
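medium = tetracycline-free induction medium containing charcoal-stripped FBS | also added = 1.0 µM final dexamethasone stimulus | schedule = 48 h induction, 1 h compound, 30 min dex at 37 °C | technique = fixed, Hoechst-stained cells imaged at 10x for EGFP | measure = GR-EGFP nuclear translocation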
NOD2-RIPK2 inh: inhibitors of human NOD2-RIPK2 interaction. 360,000 compounds, 0.38% hits. CHO BLA complementation NOD2-RIPK2, CCF4 ratio. inhibition, % at 4.98 µM; in the data active means inhibition above about 21%;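 further: 0% = vehicle only and 100% = reference blocker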
ABHD5 PLIN5 PPI: inhibitors of human ABHD5-perilipin-5 interaction; Q00G26+Q8WTS1; Split G. princeps luciferase complementation, luminescence, 4 h; inhibition, % at 4 µM; 360,000 compounds, 0.78% hits; AID 602281;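 active means inhibition above the mean inhibition across every tested compound plus 3 SD, cut at about 22% in these data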;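 further: 0% = DMSO only wells and the 100% control is not disclosed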
TLR4 MyD88 comp: blocks binding of human TLR4 to MyD88. O00206+Q99836. HeLa CL3-4 TLR4/MyD88 BLA complementation, FRET ratio. inhibition, % at 8.4 µM. 200,000 compounds, 0.18% hits; in the data active means inhibition above about 25%;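 further: 0% = vehicle and 100% = reference inhibitor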
TLR9-MyD88 block: blocks human TLR9 binding to MyD88; 340,000 compounds, 0.21% hits; CHO BLA complementation TLR9-MyD88, CCF4 FRET ratio; Q9NR96+Q99836; inhibition, % at 4.98 µM; AID 504734;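 active means inhibition above the mean over all tested compounds plus 3 SD, cut at about 21% in these data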;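 further: 0% = DMSO only wells and 100% = clavulanate BLA inhibitor control wells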
Target sequence (Q99836 whole entry, looked up): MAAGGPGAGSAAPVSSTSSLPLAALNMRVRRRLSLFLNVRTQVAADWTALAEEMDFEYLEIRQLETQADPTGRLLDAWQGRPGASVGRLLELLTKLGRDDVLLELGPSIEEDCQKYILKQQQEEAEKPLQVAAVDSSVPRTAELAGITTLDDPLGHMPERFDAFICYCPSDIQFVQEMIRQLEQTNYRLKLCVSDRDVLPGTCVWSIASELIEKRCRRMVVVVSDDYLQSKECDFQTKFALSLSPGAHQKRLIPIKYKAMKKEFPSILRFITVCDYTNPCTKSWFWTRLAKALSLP
Target sequence (Q9NR96 whole entry, looked up): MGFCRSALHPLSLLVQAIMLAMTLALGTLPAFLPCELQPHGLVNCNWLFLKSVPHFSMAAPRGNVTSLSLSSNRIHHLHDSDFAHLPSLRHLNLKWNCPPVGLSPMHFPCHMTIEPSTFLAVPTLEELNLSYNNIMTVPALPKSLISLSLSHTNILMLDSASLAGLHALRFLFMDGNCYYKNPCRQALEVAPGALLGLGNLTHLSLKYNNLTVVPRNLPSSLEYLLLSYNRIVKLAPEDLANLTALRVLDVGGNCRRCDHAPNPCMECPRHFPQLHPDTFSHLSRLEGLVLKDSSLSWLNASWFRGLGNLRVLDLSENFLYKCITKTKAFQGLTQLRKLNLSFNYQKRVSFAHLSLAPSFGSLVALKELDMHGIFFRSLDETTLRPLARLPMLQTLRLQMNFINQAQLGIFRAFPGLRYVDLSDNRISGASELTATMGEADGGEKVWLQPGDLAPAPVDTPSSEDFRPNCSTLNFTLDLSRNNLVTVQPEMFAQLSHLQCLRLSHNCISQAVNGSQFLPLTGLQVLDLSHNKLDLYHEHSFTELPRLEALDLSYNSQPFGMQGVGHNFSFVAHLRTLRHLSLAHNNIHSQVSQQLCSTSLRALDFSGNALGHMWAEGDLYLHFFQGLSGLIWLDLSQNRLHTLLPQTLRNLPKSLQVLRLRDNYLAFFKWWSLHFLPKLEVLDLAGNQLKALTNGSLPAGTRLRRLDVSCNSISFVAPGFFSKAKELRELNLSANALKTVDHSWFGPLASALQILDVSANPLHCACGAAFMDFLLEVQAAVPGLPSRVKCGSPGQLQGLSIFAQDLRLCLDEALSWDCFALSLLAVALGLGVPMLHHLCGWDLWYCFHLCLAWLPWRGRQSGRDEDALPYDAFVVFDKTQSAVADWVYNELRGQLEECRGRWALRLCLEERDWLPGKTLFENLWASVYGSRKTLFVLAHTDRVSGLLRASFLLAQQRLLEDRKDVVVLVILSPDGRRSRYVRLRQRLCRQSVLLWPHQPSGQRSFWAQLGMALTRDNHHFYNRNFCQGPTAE
Beta2AR ag CP1: human beta-2 adrenergic receptor agonism, cherry pick; shares compounds with Beta2AR agonist; Am2.2-beta2AR cells, FAP surface receptor, flow cytometry; hits give low values; percent response (surface receptor), % at 10 µM; 1,100 compounds, 25% hits; AID 540358;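 active means surface receptor percent response at or below 58%, roughly 3 SD from nonfluorescent compounds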
B2AR FAP counter: flagged in Am2.2 fluorescence counterscreen for beta-2AR agonists; shares compounds with Beta2AR agonist; Am2.2 cells, FAP fluorogen flow cytometry; hits give low values; calls only at 10 µM; 1,100 tested, under 10 active; AID 588765;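 active means percent response below a set limit in fluorescence channel 1 and below 50% in channel 8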
Active calls of the source: *; i = inactive; . = not tested or not shown; ! = not confirmed by another sample.

SMILES | Beta2AR agonist | Dynein cargo inh | NOD2-RIPK2 inh | ABHD5 PLIN5 PPI | TLR4 MyD88 comp | TLR9-MyD88 block | Beta2AR ag CP1 | B2AR FAP counter
Cc1ccc(S(=O)(=O)N2CCN(C(=O)[C@H](Cc3ccccc3)NC(=O)c3ccco3)CC2)cc1C | -1 | . | -8 | 9 | . | 3 | . | .
O=c1ccsc2ccccc12 | . | . | -7 | -3 | . | . | . | .
CC(C)CN(CC(C)C)S(=O)(=O)c1cc([N+](=O)[O-])ccc1N1CCCCCC1 | 52* | -1.4 | -4 | -2 | -4 | 4 | 64 | i
O=C1CN(S(=O)(=O)c2cccc(Cl)c2Cl)c2ccccc2N1 | 46* | . | 4 | -3 | . | -10 | 26* | i
CN(C)S(=O)(=O)c1cccc(NC(=O)c2ccc(N3CCOCC3)c([N+](=O)[O-])c2)c1 | 45* | -0.33 | -6 | 1 | 11 | -1 | 53* | i
COc1ccc(CNC(=O)CCCOc2cc(=O)n(C)c3ccccc23)cc1 | -3 | -0.36 | 2 | 1 | 10 | 6 | . | .
COc1ccc(OC)c(S(=O)(=O)N2CCCC(C(=O)NCc3cccnc3)C2)c1 (configuration not stated) | 71* | . | -13 | 1 | . | -4 | 92 | i
CC(=O)c1cccc(NC(=O)COC(=O)c2ccc(S(C)(=O)=O)c([N+](=O)[O-])c2)c1 | 68* | 0.3 | -5 | 13 | 10 | 9 | 99 | i
CCOc1ccc(-n2nc3ccc(NC(=O)c4ccc5c(c4)OCCO5)cc3n2)cc1 | 69* | -0.24 | 10 | 3 | 2 | -6 | 98 | i
COc1ccc(CN2C[C@H]3CCCN3c3cc(Br)ccc3S2(=O)=O)cc1 | 44* | . | 3 | -8 | . | 0 | 65 | i
CCCN(C)C[C@H]1Oc2cc(C#Cc3ccc(F)cc3)ccc2S(=O)(=O)N([C@H](C)CO)C[C@@H]1C | . | . | -6 | 10 | . | 0 | . | .
CC(=O)Oc1ccc(C(=O)Nc2cccc(C(=O)c3cccc(NC(=O)c4ccc(OC(C)=O)cc4)c3)c2)cc1 | 57* | -1.1 | 2 | 6 | -9 | -12 | 100 | i
Oc1ccc(C[C@@H]2CNCCN2CCc2cc(C(F)(F)F)cc(C(F)(F)F)c2)cc1 | 80* | . | 1 | 7 | . | -6 | 93 | i
COC(=O)/C=C1\S/C(=N/N=C/c2ccccc2)NC1=O | 5 | 1.1 | -9 | -1 | -16 | 1 | . | .
COc1ccccc1-c1cc(C(F)(F)F)nc(S(=O)(=O)CCCC(=O)N2CCOCC2)n1 | 47* | -0.65 | 0 | 14 | 16 | -5 | 92 | i
CCc1ccc(C(=O)Nc2ccc(S(=O)(=O)Nc3nc(C)cc(C)n3)cc2)o1 | 54* | 0.47 | -15 | 14 | -1 | 3 | 105 | i
Cc1noc(NS(=O)(=O)c2ccc(NC(=O)CC34CC5CC(CC(Br)(C5)C3)C4)cc2)c1C | 5 | 0.3 | 0 | 5 | 1 | -4 | . | .
O=C(Nc1cccc(Cl)c1)Nc1sccc1-c1nc2ccccc2s1 | 66* | -0.18 | 4 | -6 | . | . | 116 | i
Cn1c(N)c(C(=O)CSc2n[nH]c(N)n2)c(=O)n(C)c1=O | 9 | . | 7 | 3 | . | 3 | . | .
COc1ccc(C(C[N+](=O)[O-])c2c(C)cc3ccccn23)cc1 (configuration not stated) | 1 | -1.2 | -9 | 15 | -8 | 6 | . | .
CCC(=O)N1COC[C@@H]1Cc1ccccc1 | -1 | -0.13 | -1 | -8 | -4 | -1 | 107 | i
CN(C)c1ccc(C=c2c3ccccc3n3c2cc(-c2ccccc2)[n+]3C)cc1 | -588 | . | 13 | 18 | . | -12 | . | .
c1ccc2c(c1)nnn2Cn1nnc2ccccc21 | . | . | 0 | 2 | . | -5 | . | .
O=S(=O)(Nc1cccc(-c2cn3cccnc3n2)c1)c1ccc(-c2ccccc2)cc1 | 110* | -0.42 | -8 | 15 | 7 | 7 | 12* | i
COc1ccc(C(=O)CCC(=O)Nc2ccc(N3CCCCC3)cc2)cc1OC | 72* | . | -5 | 4 | . | 3 | 98 | i
SMILES | Beta2AR agonist | Dynein cargo inh | NOD2-RIPK2 inh | ABHD5 PLIN5 PPI | TLR4 MyD88 comp | TLR9-MyD88 block | Beta2AR ag CP1 | B2AR FAP counter
COc1ccccc1CNC(=O)CN1CCN(c2ccc(C(C)=O)cc2)CC1 | 54* | . | -2 | 6 | . | 4 | 118 | i
CC1=NN(C(N)=S)C(=O)C1N=Nc1ccc(F)cc1 (configuration not stated) | -2 | . | 0 | 7 | . | -12 | 49* | i
CC1(C)CC(NC(=O)c2cccc(S(=O)(=O)Nc3cccc(Cl)c3)c2)CC(C)(C)N1 | -4 | . | 5 | 5 | . | -3 | . | .
CCOC(=O)c1nn(-c2ccccc2C)c(=O)c2c(N)scc12 | -2 | -0.36 | 0 | -22 | -9 | 3 | . | .
Cc1ccc(NS(=O)(=O)c2ccccc2[N+](=O)[O-])cc1S(=O)(=O)N1CCCCC1 | -1 | . | -9 | -7 | . | -5 | . | .
CCC(C)(C)NC(=O)C(c1ccc(OC)cc1)N(Cc1ccccc1)C(=O)CCC(=O)Nc1cc(C)on1 (configuration not stated) | 62* | . | -1 | 0 | . | -5 | 109 | i
CN(C)CCNc1ncnc2c1ncn2[C@H]1CN(Cc2cccnc2)C[C@@H](CO)O1 | . | . | -3 | 2 | . | . | . | .
Cc1ccccc1OCc1n(CC(=O)OC2CC(C)CCC2C(C)C)c2ccccc2[n+]1C (configuration not stated) | 108*! | -1.7 | 1 | 15 | 11 | 6 | 97 | i
COc1ccc(C(=O)N2CCCC(C)(C(=O)NS(=O)(=O)C3CC3)C2)cc1 (configuration not stated) | . | . | -5 | -3 | . | . | . | .
O=C(C[C@H]1CC[C@@H]2[C@H](COC[C@H](O)CN2Cc2cccc(F)c2)O1)NCc1cccc(F)c1 | . | . | 0 | 3 | . | . | . | .
CC(N)=Nc1ccc([N+](=O)[O-])cc1 | -8 | -0.87 | 1 | -3 | -27 | 0 | . | .
Cc1ccc(C(=O)N2CCN(c3ccc(NC(=O)c4ccc(Br)o4)cc3)CC2)cc1 | 12 | 0.29 | 2 | 11 | -4 | -1 | 120 | i
CC(OC(=O)c1c2c(nc3ccccc13)/C(=C\c1ccc3c(c1)OCO3)CCC2)C(=O)Nc1ccc(S(N)(=O)=O)cc1 (configuration not stated) | 21 | 0.15 | 4 | 15 | 12 | 5 | . | .
